pEC50: −log10 of the molar value.
Key:
[1] = Cytotoxicity against HBV infected human HepG2(2.2.15) cells; type: cell-based; conditions: HBV infected HepG2(2.2.15) cells
Outline: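 Toxicity was measured on confluent 2.2.15 cells alongside the primary anti-HBV assay. CC50 is given in µM.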

[2] = Toxicity against human Huh7ET cells assessed as reduction in beta-actin RNA levels at 20 uM; type: cell-based, Huh-7; conditions: values are per cent of control; for response, % of control at 20 µM: Huh7ET cells
Outline: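 HCV RNA replicon assay in Huh7 ET cells. Compounds were added in triplicate at a single concentration of 20 µM. Cytotoxicity was read as β-actin RNA as % of control, alongside HCV RNA-derived luciferase activity. Interferon-α (2 IU/mL) was the positive control.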

[3] = Selectivity index, ratio of CC50 for Influenza B virus (B/Florida/4/2006) infected MDCK cells to EC50 for antiviral activity against Influenza B virus (B/Florida/4/2006) in MDCK cells; type: toxicity, cell-based; conditions: dog; read-out: Ratio CC50/EC50
Hepatitis B virus = assay: Antiviral activity against HBV infected in human HepG2(2.2.15) cells; type: functional, organism-based
Outline: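 Primary anti-HBV screen in confluent 2.2.15 cells, run alongside a toxicity assay in the same cells. Compounds were supplied as DMSO solutions.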

[4] = Antiviral activity against Influenza A virus (A/Brisbane/10/2007(H3N2)) infected in MDCK cells; type: functional, cell-based
[5] = Cytotoxicity against Influenza B virus (B/Florida/4/2006) infected MDCK cells; type: cell-based, Canis lupus familiaris; conditions: dog
[6] = Selectivity index, ratio of toxicity against human Huh7ET cells assessed as reduction in beta-actin RNA levels at 20 uM to antiviral activity against HCV infected in human Huh7ET cells assessed as reduction in HCV RNA-derived luciferase activity at 20 uM by luciferase reporter gene assay; type: cell-based, Huh-7; conditions: read-out: Selectivity Index
Outline: (§1)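 HCV RNA replicon assay in Huh7 ET cells. Compounds were added in triplicate at a single concentration of 20 µM. Antiviral activity was read as HCV RNA-derived luciferase signal, expressed as % of control. Toxicity was read as β-actin RNA, % of control. SI = toxicity/antiviral activity. Interferon-α (2 IU/mL) was the positive control.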

Influenza B virus = assay: Antiviral activity against Influenza B virus (B/Florida/4/2006) in MDCK cells; type: functional, cell-based; conditions: B/Florida/4/2006, MDCK
Hepatitis C virus = assay: Antiviral activity against HCV infected in human Huh7ET cells assessed as reduction in HCV RNA-derived luciferase activity at 20 uM by luciferase reporter gene assay; type: functional, Hepacivirus hominis; conditions: Huh-7; outline: as §1
[7] = Selectivity index, ratio of CC50 for Influenza A virus (A/Brisbane/10/2007(H3N2)) infected MDCK cells to EC50 for antiviral activity against Influenza A virus (A/Brisbane/10/2007(H3N2)); type: toxicity, cell-based; conditions: dog; read-out: Ratio CC50/EC50
[8] = Cytotoxicity against Influenza A virus (A/Brisbane/10/2007(H3N2)) infected MDCK cells; type: cell-based, Canis lupus familiaris; conditions: dog
[9] = Selectivity index, ratio of CC50 for Influenza A virus (A/Viet Nam/1203/2004(H5N1)) infected MDCK cells to EC50 for antiviral activity against Influenza A virus (A/Viet Nam/1203/2004(H5N1)) infected in MDCK cells; type: toxicity, cell-based; conditions: dog; read-out: Ratio CC50/EC50
[10] = Antiviral activity against Influenza A virus (A/California/07/2009(H1N1)) infected in MDCK cells; type: functional, cell-based
[11] = Selectivity index, ratio of CC50 for Influenza A virus (A/California/07/2009(H1N1)) infected MDCK cells to EC50 for antiviral activity against Influenza A virus H1N1 (A/California/07/2009(H1N1)) infected in MDCK cells; type: toxicity, cell-based; conditions: dog; read-out: Ratio CC50/EC50
[12] = Cytotoxicity against Influenza A virus (A/Viet Nam/1203/2004(H5N1)) infected MDCK cells; type: cell-based, Canis lupus familiaris; conditions: dog
[13] = Antiviral activity against Influenza A virus (A/Viet Nam/1203/2004(H5N1)) infected in MDCK cells; type: functional, cell-based
[14] = Cytotoxicity against Influenza A virus (A/California/07/2009(H1N1)) infected MDCK cells; type: cell-based, Canis lupus familiaris; conditions: dog
rhinovirus A2 = assay: Antiviral activity against human rhinovirus 2 infected in MDCK cells; type: functional, organism-based; conditions: Rhinovirus A
[15] = Cytotoxicity against human rhinovirus 2 infected MDCK cells; type: cell-based, Canis lupus familiaris; conditions: dog, MDCK cells infected with human rhinovirus 2
[16] = Antiviral activity against SARS coronavirus Urbani infected in African green monkey Vero 76 cells; type: functional, cell-based; conditions: Severe acute respiratory syndrome-related coronavirus
[17] = Cytotoxicity against Adenovirus Chicago 65089 infected human A549 cells; type: cell-based; conditions: A549 cells infected with Adenovirus Chicago 65089
Outline: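 Respiratory-virus panel screen on A-549 cells, with compounds supplied as DMSO solutions. CC50 is the cell inhibitory concentration at the 50% endpoint, in µM.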

[18] = Cytotoxicity against SARS coronavirus Urbani infected African green monkey Vero 76 cells; type: cell-based; conditions: chlorocebus sabaeus, Vero 76 cells infected with SARS coronavirus Urbani
[19] = Selectivity index, ratio of CC50 for human rhinovirus 2 infected MDCK cells to EC50 for antiviral activity against human rhinovirus 2 infected in MDCK cells; type: toxicity, cell-based; conditions: dog, MDCK cells infected with human rhinovirus 2; read-out: Ratio CC50/EC50
[20] = Cytotoxicity against HPV11 infected PHK cells epithelial raft cultures by standard AACF screening assay; type: cell-based; conditions: human
unidentified adenovirus = assay: Antiviral activity against Adenovirus Chicago 65089 infected in human A549 cells; type: functional, organism-based; conditions: Chicago 65089, A549
human papillomavirus 11 = assay: Antiviral activity against HPV11 infected in PHK cells epithelial raft cultures by standard AACF screening assay; type: functional, organism-based; conditions: human papillomavirus 11, PHK
[21] = Selectivity index, ratio of CC50 for ARS coronavirus Urbani infected African green monkey Vero 76 cells to EC50 for antiviral activity against ARS coronavirus Urbani infected in African green monkey Vero 76 cells; type: toxicity, cell-based; conditions: Vero 76 cells infected with SARS coronavirus Urbani, read-out: Ratio CC50/EC50

Row | SMILES | CC50 [1] | response, % of control at 20 µM [2] | selectivity ratio [3] | pEC50 (Hepatitis B virus) | EC90 (Hepatitis B virus) | pEC50 [4] | CC50 [5] | selectivity ratio at 20 µM [6] | pEC50 (Influenza B virus) | inhibition at 20 µM (Hepatitis C virus) | selectivity ratio [7] | CC50 [8] | selectivity ratio [9] | pEC50 [10] | selectivity ratio [11] | CC50 [12] | pEC50 [13] | CC50 [14] | further results
1 | CC(C)C1=C[C@@]23CC[C@@H]4[C@](C)(CCC[C@@]4(C)C(=O)O)[C@H]2C[C@@H]1[C@H]1C(=O)CCC(=O)[C@H]13 | 62 µM | 88% | 4 | < 5.00 | > 10 µM | 4.49 | 34 µM | < 1 | 5.07 | 0% | 1.1 | 36 µM | – | – | – | – | – | – | –
2 | COC(=O)[C@H](C)NC(=O)[C@]1(C)CCC[C@]2(C)[C@H]3C[C@H]4C(C(C)C)=C[C@]3(CC[C@H]21)[C@@H]1C(=O)OC(=O)[C@@H]14 | – | – | 1 | – | – | 4.49 | 33 µM | – | 4.49 | – | 1 | 33 µM | 1 | 4.49 | 1.1 | 33 µM | 4.49 | 34 µM | –
3 | COC(=O)[C@]1(C)CCC[C@]2(C)[C@H]3C[C@H]4C(C(C)C)=C[C@]3(CC[C@H]21)[C@@H]1/C(=N/O)CCC2(OCCO2)[C@@H]14 | 20 µM | 0.2% | 1 | < 5.00 | > 10 µM | 5.49 | 3.2 µM | < 1 | 5.49 | 97.9% | 1 | 3.3 µM | 1 | < 5.54 | – | 3.3 µM | 5.49 | 2.9 µM | pEC50 (rhinovirus A2): 5.49; CC50 [15]: 3.2 µM; pEC50 [16]: < 5.62; CC50 [17]: 9.8 µM; CC50 [18]: 2.4 µM; selectivity ratio [19]: 1; CC50 [20]: < 50 µM; pEC50 (unidentified adenovirus): < 5.01; pEC50 (human papillomavirus 11): < 4.30
4 | CC(C)C1=C[C@]23CC[C@@H]4[C@](C)(CCC[C@@]4(C)C(=O)O)[C@H]2C[C@H]1[C@H]1C(=O)OC(=O)[C@H]13 | – | – | 1.3 | – | – | 4.43 | 36 µM | – | 4.57 | – | 1.2 | 44 µM | 1.1 | 4.51 | 1.5 | 35 µM | 4.49 | 48 µM | –
5 | COC(=O)[C@]1(C)CCC[C@]2(C)[C@H]3C[C@H]4C(C(C)C)=C[C@]3(CC[C@H]21)[C@@H]1C(=O)CC[C@H](OC(=O)/C=C/c2ccccc2)[C@@H]14 | – | – | 2.4 | – | – | < 4.77 | 24 µM | – | 5.00 | – | – | 17 µM | – | 4.51 | 1.1 | 9 µM | < 5.05 | 35 µM | –
6 | COC(=O)[C@]1(C)CCC[C@]2(C)[C@H]3C[C@H]4C(C(C)C)=C[C@]3(CC[C@H]21)[C@@H]1C(=O)[C@H]2O[C@H]2C(=O)[C@@H]14 | – | – | 1 | – | – | < 4.64 | 3.3 µM | – | 5.49 | – | – | 23 µM | 1 | 4.54 | 1.2 | 3.3 µM | 5.49 | 34 µM | –
7 | COC(=O)[C@]1(C)CCC[C@]2(C)[C@H]3C[C@H]4C(C(C)C)=C[C@]3(CC[C@H]21)[C@H]1[C@@H]4[C@@H](OC(=O)CCC(=O)O)CC[C@@H]1OC(=O)CCC(=O)O | 21 µM | 6.4% | 1.1 | < 5.00 | > 10 µM | – | 3.4 µM | < 1 | 5.51 | 96.6% | – | – | 1 | – | – | 3.2 µM | 5.49 | – | pEC50 (rhinovirus A2): 4.51; CC50 [15]: 33 µM; pEC50 [16]: 5.49; CC50 [17]: 10 µM; CC50 [18]: 3.6 µM; selectivity ratio [19]: 1.1; CC50 [20]: < 50 µM; pEC50 (unidentified adenovirus): < 5.00; pEC50 (human papillomavirus 11): < 4.30; selectivity ratio [21]: 1.1
8 | COC(=O)[C@]1(C)CCC[C@]2(C)[C@H]3C[C@H]4C(C(C)C)=C[C@]3(CC[C@H]21)[C@@H]1C(=O)CC[C@H](OC(=O)c2cccnc2)[C@@H]14 | – | – | 1 | – | – | 4.49 | 3.2 µM | – | 5.49 | – | 1 | 33 µM | 1 | 4.49 | 1.1 | 3.2 µM | 5.49 | 35 µM | –
9 | COC(=O)[C@H](CCSC)NC(=O)[C@]1(C)CCC[C@]2(C)[C@H]3C[C@H]4C(C(C)C)=C[C@]3(CC[C@H]21)[C@@H]1C(=O)OC(=O)[C@@H]14 | – | – | 1 | – | – | < 4.52 | 32 µM | – | 4.49 | – | – | 30 µM | 1 | 4.51 | 1.1 | 32 µM | 4.49 | 34 µM | –
10 | COC(=O)[C@]1(C)CCC[C@]2(C)[C@H]3C[C@H]4C(C(C)C)=C[C@]3(CC[C@H]21)[C@@H]1C(=O)CCC(=O)[C@@H]14 | – | – | > 3.1 | – | – | < 4.00 | > 100 µM | – | 4.49 | – | – | > 100 µM | – | < 4.00 | – | > 100 µM | < 4.00 | > 100 µM | –
11 | COC(=O)[C@]1(C)CCC[C@]2(C)[C@H]3CC4C(C(C)C)=C[C@]3(CC[C@H]21)[C@@H]1NC(=O)CC[C@H](O)[C@H]41 | 58 µM | 102% | 1.5 | < 5.00 | > 10 µM | < 4.55 | 35 µM | > 1 | 4.62 | 97.3% | – | 28 µM | – | 4.49 | 1 | 28 µM | < 4.55 | 33 µM | pEC50 (rhinovirus A2): < 4.55; CC50 [15]: 28 µM; pEC50 [16]: 5.20; CC50 [17]: 29 µM; CC50 [18]: 32 µM; CC50 [20]: < 50 µM; pEC50 (unidentified adenovirus): < 4.54; pEC50 (human papillomavirus 11): > 4.30; selectivity ratio [21]: 5.1
12 | COC(=O)[C@]1(C)CCC[C@]2(C)[C@H]3C[C@H]4C(=C(C)C)C5O[C@@]6(O)CCC(=O)[C@H]4[C@@H]6[C@@]53CC[C@H]21 | 59 µM | – | – | < 5.00 | > 10 µM | – | – | > 1 | – | 68.4% | – | – | – | – | – | – | – | – | response, % of control ([2]; huh-7, 20 µM): 151.2%

Reference: ChEMBL document CHEMBL3616462, “Synthesis and antiviral activity of maleopimaric and quinopimaric acids' derivatives” (Bioorg Med Chem, 2015)
